Source: PubChem (Broad Institute)
miR-122 sensor: blocks miR-122 activity in Huh7 sensor cells; Huh7 miR-122 Renilla luciferase sensor, 48 h; neutral wells = 0, positive control = 100; activation (reporter increase), % at 12.5 µM; actives 0.3% (n = 340,000); AID 602342;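 active = mean replicate activation score at least 90 and every replicate individually at or above 90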;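 also: higher luciferase means less miR-122 activity so hits act as miR-122 inhibitors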
rRNA inh HTS: inhibitors of bacterial rRNA selective over humanized ribosomes; GFP signal change (wild-type ribosome), % (concentration not given with the values); actives 1.6% (n = 350,000); E. coli WT GFP vs humanized-ribosome RFP mutants, fluorescence, 24 h; stronger effect = lower value; DMSO median 0, no signal -100;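 active = significant combined selectivity score with lowered wild-type GFP, culture density cut under 30%, mutant RFP and density less affected; inactive = any of these conditions unmet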
Cneo AK release: causes C. neoformans cell lysis; adenylate kinase release luminescence, 4 h; normalised: neutral wells 0, clomiphene wells 100; lysis activity, % at 15 µM; actives 0.2% (n = 360,000);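 active = mean lysis activity across replicates of at least 80%, whatever share of replicates individually reach that level; inactive = mean lysis activity below 80%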
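Schedule: static 4 h at 37 °C with compound, 1 h detection; system: C. neoformans cells; benchmarks: Clomiphene as positive control; buffer or medium: fresh YPD medium; measure: luminescence rise reflecting yeast cell lysis; measured by: luminescent adenylate kinase detection reagent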
DENV2 CPE rescue: protects cells from dengue virus 2 cytopathic effect. DENV2-infected cells, cytopathic effect rescue, plate reader. CPE inhibition, % at 9.99 µM. actives 1.7% (n = 350,000). AID 651640; in the data active = CPE inhibition above about 20%, passing the limit was not always enough; tested in BHK-21 cells
E-sel inducer: E-selectin induction on HUVECs. actives 0.37% (n = 260,000). AID 686992. activation, % at 7.58 µM. P16581. HUVEC E-selectin immunofluorescence imaging; normalized: neutral wells 0, TNF-alpha wells 100;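 active = mean E-selectin-positive cell signal at least 10% of the positive control, reached in at least 60% of replicates, without over 20% cell loss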
Target sequence (P16581 whole entry, looked up): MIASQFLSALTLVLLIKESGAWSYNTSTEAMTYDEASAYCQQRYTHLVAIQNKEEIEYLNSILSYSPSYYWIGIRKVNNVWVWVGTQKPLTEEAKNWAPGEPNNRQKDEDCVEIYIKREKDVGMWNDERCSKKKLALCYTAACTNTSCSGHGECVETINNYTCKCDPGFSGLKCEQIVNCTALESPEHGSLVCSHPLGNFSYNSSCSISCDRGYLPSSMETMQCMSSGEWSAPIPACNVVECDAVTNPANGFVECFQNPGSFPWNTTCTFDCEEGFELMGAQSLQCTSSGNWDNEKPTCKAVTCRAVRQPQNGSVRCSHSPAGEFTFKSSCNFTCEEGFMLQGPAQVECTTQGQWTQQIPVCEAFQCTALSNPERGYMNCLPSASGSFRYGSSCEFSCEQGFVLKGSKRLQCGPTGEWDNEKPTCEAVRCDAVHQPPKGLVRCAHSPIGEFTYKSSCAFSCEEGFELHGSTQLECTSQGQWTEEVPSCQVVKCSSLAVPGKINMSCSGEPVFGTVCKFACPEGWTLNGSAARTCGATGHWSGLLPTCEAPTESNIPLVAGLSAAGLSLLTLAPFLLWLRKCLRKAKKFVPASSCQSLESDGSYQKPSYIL
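Test system – human umbilical vein endothelial cells (HUVEC), E-selectin induction · Input – 3,000 HUVEC seeded per well · Buffer or medium – EGM-2, gelatin · Compound dosing – single-point compound dose · Detection – immunofluorescence imaging · Measure – percent E-selectin-positive cells · Controls – TNF-alpha high, DMSO low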
Each line names hits and unclear results; the compound was inactive in the other large screens; ! = not confirmed by another sample. Rows were chosen to be rich in hits. Some 3.1% of all compounds tested hit in one or more screens of this group.

O=c1c2ccccc2nc(/C=C/c2ccccc2O)n1-c1ccccc1O	none (no result: miR-122 sensor, Cneo AK release)
Cc1cccc(S(=O)(=O)N2[C@@H]3c4ccc(-c5ccc(F)cc5)c(=O)n4C[C@H]2[C@H](CO)[C@H]3C(=O)O)c1	none (no result: miR-122 sensor, Cneo AK release, DENV2 CPE rescue)
Cc1c(P(=S)(c2ccccc2)c2ccccc2)[n+]2ccccc2n1C	DENV2 CPE rescue 73.0!
N#Cc1cccc(-c2ccc([C@@H]3[C@@H](CO)N4CCCCN(C(=O)Cc5ccccc5)C[C@@H]34)cc2)c1	DENV2 CPE rescue 37.7
O=C(Cc1cccnc1)N1CCCCN2[C@H](CO)[C@H](c3ccc(/C=C/c4ccccc4)cc3)[C@H]2C1	DENV2 CPE rescue 25.4
C=CCN1CC[C@]23c4c5ccc(O)c4OC2C(O)C=CC3[C@H]1C5 (some centres undefined)	DENV2 CPE rescue 130.9 (no result: E-sel inducer)
CC=Cc1ccc2n(c1=O)C[C@H]1[C@H](CO)[C@@H](C(=O)O)[C@@H]2N1S(=O)(=O)c1ccccc1F (mixture of isomers)	none (no result: miR-122 sensor)
Cc1cc(=O)oc2cc(OCC(=O)N3CCC(C(=O)O)(c4ccccc4)CC3)ccc12	DENV2 CPE rescue 74.9 (no result: E-sel inducer)
COc1ccc(C#Cc2ccc([C@@H]3[C@H](CO)N4CCCCN(C(=O)Cc5cccnc5)C[C@@H]34)cc2)cc1	DENV2 CPE rescue 26.6
CN1C2CN(CC(F)(F)F)CC1C2c1ccc(Br)cc1 (centres undefined)	none (no result: miR-122 sensor, Cneo AK release, DENV2 CPE rescue, E-sel inducer)
COc1cccc(-c2ccc([C@H]3[C@@H](CO)N4CCCCN(C(=O)Cc5ccncc5)C[C@@H]34)cc2)c1	DENV2 CPE rescue 27.2
O=C(Cc1cccnc1)N1CCCCN2[C@H](CO)[C@@H](c3ccc(/C=C/c4ccccc4)cc3)[C@H]2C1	none
COc1ccc2c3c1OC1C(O)C=CC4[C@@H](C2)N(C)CC[C@]314 (some centres undefined)	none (no result: E-sel inducer)
Cc1[nH]c2ccc(O)cc2c1CCN	DENV2 CPE rescue 54.7 (no result: rRNA inh HTS)
COC(=O)[C@H]1[C@H](CO)[C@H]2Cn3c(ccc(C4=CCCC4)c3=O)[C@@H]1N2C(=O)C1CCCCC1	none (no result: miR-122 sensor, Cneo AK release, DENV2 CPE rescue)
O=c1c2ccccc2nc(/C=C/c2ccccc2F)n1-c1ccccc1O	rRNA inh HTS -23.9 (no result: miR-122 sensor)
C=CCN1[C@@H]2CN(C(=O)NC(C)C)C[C@H]1C2c1ccccc1 (some centres undefined)	none (no result: miR-122 sensor, Cneo AK release, DENV2 CPE rescue, E-sel inducer)
O=C1CNC[C@@H]2[C@@H](c3ccc(Br)cc3)[C@@H](CO)N12	none (no result: miR-122 sensor, Cneo AK release)
CC1=C2C[C@H]3[C@@H](CC=C4C[C@@H](O)CC[C@@]43C)[C@@H]2CC[C@]12O[C@@H]1C[C@H](C)CN[C@@H]1C2C (some centres undefined)	none (no result: miR-122 sensor, rRNA inh HTS, E-sel inducer)
Cc1ccc(N2C(=O)CC(=O)NC2=O)cc1	none (no result: E-sel inducer)
CCOC(=O)c1c(-c2ccc(OC)cc2)oc2ccc(OC(=O)N(C)C)cc12	none (no result: rRNA inh HTS, DENV2 CPE rescue, E-sel inducer)
COc1ccc(N2C(=O)CC(=O)NC2=O)cc1	miR-122 sensor 235.8 (no result: rRNA inh HTS, DENV2 CPE rescue, E-sel inducer)
O=C(Cc1ccccc1)N1CC2(C1)[C@H](c1ccccc1)[C@@H](CO)N2Cc1cccc(F)c1	none (no result: miR-122 sensor, Cneo AK release)
COc1ccc(CC(=O)N2C[C@H]3C[C@@H](C2)c2cccc(=O)n2C3)cc1	DENV2 CPE rescue 27.0 (no result: rRNA inh HTS, E-sel inducer)
O=C1NCN(c2ccccc2)C12CCN(C(c1ccccc1)c1nnnn1Cc1ccccc1)CC2 (centres undefined)	rRNA inh HTS -20.7
C[C@]12CCC(=O)C=C1CCC1C2CC[C@@]2(C)C1CC[C@@H]2O (some centres undefined)	none
Cc1ccccc1-[n+]1c(-c2ccccc2)cc(-c2ccccc2)cc1-c1ccccc1	DENV2 CPE rescue 76.3
C/C=C/c1ccc([C@H]2[C@@H](CO)N3CCCCN(C(=O)Cc4ccncc4)C[C@@H]23)cc1	DENV2 CPE rescue 140.0
C[C@]12CCC(=O)C=C1CC[C@@H]1C2[C@H](O)C[C@]2(C)C(=O)CCC12 (some centres undefined)	rRNA inh HTS -25.7
COc1ccc(CC(=O)N(CCN(C)C)CC2CCCN(Cc3ccccc3F)C2)cc1 (centres undefined)	DENV2 CPE rescue 26.6
ClC1=C(Cl)C2(Cl)C3C(Cl)C=CC3C1(Cl)C2(Cl)Cl (centres undefined)	DENV2 CPE rescue 28.1 (no result: E-sel inducer)
C/C=C/c1ccc(C2[C@@H]3CN(C(=O)c4cnccn4)C[C@H]2N3)cc1 (some centres undefined)	none (no result: miR-122 sensor, Cneo AK release)
N#Cc1cccc(-c2ccc([C@@H]3[C@H]4CN(C(=O)Cc5ccccc5)CCCCN4[C@H]3CO)cc2)c1	none
Cc1oc2ccc(OC(=O)N(C)C)cc2c1C(=O)OC(C)C	miR-122 sensor 143.5 (no result: rRNA inh HTS, DENV2 CPE rescue, E-sel inducer)
CN(C)C(Cc1ccccc1)C(=O)c1ccccc1 (centres undefined)	none (no result: miR-122 sensor, Cneo AK release, E-sel inducer)
CC(C)c1oc(=O)cc2c1[C@@H](O)[C@H]1OC(=O)[C@@]3(C)CC[C@@H](O)[C@@]2(C)C13 (some centres undefined)	none (no result: miR-122 sensor, E-sel inducer)
CC(C)c1oc(=O)cc2c1[C@@H](O)[C@H]1OC(=O)[C@@]3(C)C[C@@H](O)[C@@H](O)[C@@]2(C)C13 (some centres undefined)	DENV2 CPE rescue 87.0 (no result: miR-122 sensor)
Cc1c(CC(=O)N2C[C@H]3C[C@@H](C2)c2cccc(=O)n2C3)c(=O)oc2c(C)c(O)ccc12	none (no result: rRNA inh HTS, E-sel inducer)
C=CCC1(CN2CCCCCC2=O)C(=O)NC(=O)NC1=O	none (no result: rRNA inh HTS, DENV2 CPE rescue, E-sel inducer)
CC(=O)O[C@H]1C[C@@H]2OC3C=C(C)CCC3(C)[C@@]1(C)[C@@]21CO1 (some centres undefined)	DENV2 CPE rescue 105.8 (no result: Cneo AK release, E-sel inducer)
Cc1c(CCC(=O)N2C[C@H]3C[C@@H](C2)c2cccc(=O)n2C3)c(=O)oc2c(C)c(O)ccc12	DENV2 CPE rescue 55.9 (no result: E-sel inducer)
CS(=O)(=O)N1C[C@@H]2C(c3ccc(Br)cc3)[C@H](C1)N2CC1CC1 (some centres undefined)	none (no result: miR-122 sensor, Cneo AK release, DENV2 CPE rescue, E-sel inducer)
COc1ccc(-n2nnnc2C(CCSC)N2CCC3(CC2)C(=O)NCN3c2ccccc2)cc1 (centres undefined)	rRNA inh HTS -21.1
CC(=O)OC1CC(OC2C(O)CC(OC3C(O)CC(OC4CCC5(C)C(CCC6C5CC(O)C5(C)C(C7=CC(=O)OC7)CCC65O)C4)OC3C)OC2C)OC(C)C1OC1OC(CO)C(O)C(O)C1O (centres undefined)	miR-122 sensor 125.9 (no result: rRNA inh HTS)
CC(C)N(C(=O)CCl)c1ccccc1	E-sel inducer 83.2 (no result: rRNA inh HTS)
C[C@]12C=CC(=O)C=C1CC[C@@H]1[C@@H]2CC[C@]2(C)C(=O)CC[C@@H]12	rRNA inh HTS -22.9 (no result: E-sel inducer)
C=CCCC1(C2=CCCCC2)C(=O)NC(=O)NC1=O	DENV2 CPE rescue 26.6 (no result: miR-122 sensor, Cneo AK release)
C[C@]12CC[C@H](O)C[C@H]1CC[C@@H]1[C@@H]2CC[C@]2(C)[C@@H](C3=CC(=O)OC3)CC[C@]12O	miR-122 sensor 122.5 (no result: rRNA inh HTS)
O=c1c2ccccc2nc(/C=C\c2ccccc2[N+](=O)[O-])n1-c1ccccc1O	rRNA inh HTS -28.8 (no result: E-sel inducer)
Cc1cc(=O)oc2cc(OCC(=O)N3CCN(Cc4ccccc4)CC3)ccc12	none
Cc1nc2ccccc2c(=O)n1-c1ccccc1[N+](=O)[O-]	none (no result: miR-122 sensor, Cneo AK release)
